Measurements taken from ChEMBL document CHEMBL1155452, “Oncocin (VDKPPYLPRPRPPRRIYNR-NH2): a novel antibacterial peptide optimized against gram-negative human pathogens” (J Med Chem, 2010).

How the values were obtained:
[1] = system: Escherichia coli; test: Antimicrobial activity against Escherichia coli Neumann after 20 hrs by broth microdilution method; type: functional
Outline: (§1)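 Pathogens grown overnight on Columbia agar. Colonies suspended in 0.9% saline to OD 0.1, diluted 1:300 in 1% TSB, final (1-2) × 10^5 cfu/well. Peptides 2-fold serially diluted in 1% TSB from 128 to typically 0.5 μg/mL. Incubation at 37 °C; A595 read after 20 ± 2 h. MIC is the lowest concentration with absorbance not above medium only. Triplicate.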

[2] = system: Escherichia coli; test: Antimicrobial activity against Escherichia coli 205024 after 20 hrs by broth microdilution method; type: functional; details: Escherichia coli, 205024, 20 h; outline: as §1
[3] = system: Escherichia coli; test: Antimicrobial activity against Escherichia coli 8474 after 20 hrs by broth microdilution method; type: functional; details: Escherichia coli, 8474, 20 h; outline: as §1
[4] = system: Klebsiella pneumoniae; test: Antimicrobial activity against Klebsiella pneumoniae DSM 681 after 20 hrs by broth microdilution method; type: functional; details: DSM 681, 20 h; outline: as §1
[5] = system: Escherichia coli; test: Antibacterial activity against Escherichia coli BL21 AI after 20 hrs by broth microdilution assay; type: functional
Outline: (§2)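 Nutrient-broth overnight cultures diluted in 1% TSB; E. coli BL21AI 7.5 × 10^5 cells/well, M. luteus ATCC 10240 2 × 10^6 cells/well. Peptides serially 2-fold diluted in 1% TSB from 128 to typically 0.5 μg/mL. Incubation at 37 °C; A595 read after 20 ± 2 h. MIC is the lowest concentration with absorbance not above medium only. Triplicate.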

[6] = system: Micrococcus luteus; test: Antibacterial activity against Micrococcus luteus ATCC 10240 after 20 hrs by broth microdilution assay; type: functional; details: ATCC 10240, 20 h; outline: as §2
[7] = system: Klebsiella pneumoniae; test: Antimicrobial activity against Klebsiella pneumoniae 8085 after 20 hrs by broth microdilution method; type: functional; details: Klebsiella pneumoniae, 8085, 20 h; outline: as §1
[8] = system: Klebsiella pneumoniae; test: Antimicrobial activity against Klebsiella pneumoniae ATCC 27799 after 20 hrs by broth microdilution method; type: functional; details: ATCC 27799, 20 h
Outline: (§3)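 Pathogenic strains grown overnight on Columbia agar, colonies suspended in 0.9% saline to OD 0.1, diluted 1:300 in 1% TSB; final (1-2) × 10^5 cfu/well. Peptides 2-fold serially diluted in 1% TSB from 128 μg/mL, typically to 0.5 μg/mL. Incubated 37 °C, absorbance at 595 nm after 20 ± 2 h, in triplicate; MIC = lowest concentration with absorbance not exceeding medium only.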

[9] = system: Acinetobacter baumannii; test: Antimicrobial activity against Acinetobacter baumannii ICB 14067 after 20 hrs by broth microdilution method; type: functional; details: ICB 14067, 20 h; outline: as §1
[10] = system: Acinetobacter baumannii; test: Antimicrobial activity against Acinetobacter baumannii ICB 14073 after 20 hrs by broth microdilution method; type: functional; details: ICB 14073, 20 h; outline: as §1
[11] = system: Enterobacter cloacae; test: Antimicrobial activity against Enterobacter cloacae 34654 after 20 hrs by broth microdilution method; type: functional; details: Enterobacter cloacae, 34654, 20 h; outline: as §1
[12] = system: Serum; test: Stability in 25% mouse serum assessed as peptide-12 level at 75 ug/ml after 2 hrs by MALDI-TOF-MS analysis; type: ADME, cell-free
Outline: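 Peptide at 75 μg/mL final in pooled mouse serum (undiluted or 25% v:v aqueous), 37 °C. Triplicate aliquots taken at 0, 30, 60, 120 and 240 min and precipitated with 3% TCA on ice for 10 min. Supernatant neutralized with NaOH and analysed by RP-HPLC on C18 with TFA-containing gradient. Amounts expressed relative to 0 min; metabolites identified by MALDI-TOF-MS.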

[13] = system: Klebsiella pneumoniae; test: Antimicrobial activity against Klebsiella pneumoniae 57 USA after 20 hrs by broth microdilution method; type: functional; outline: as §1
[14] = system: Escherichia coli; test: Antimicrobial activity against Escherichia coli 70329001 after 20 hrs by broth microdilution method; type: functional; details: Escherichia coli, 70329001, 20 h; outline: as §1
[15] = system: Pseudomonas aeruginosa; test: Antimicrobial activity against Pseudomonas aeruginosa DSM 3227 after 20 hrs by broth microdilution method; type: functional; details: DSM 3227, 20 h; outline: as §3
[16] = Drug uptake in Escherichia coli BL21 AI assessed as intracellular localization at 30 ug/ml after 20 mins by confocal fluorescence microscopy; type: ADME, cell-based; details: escherichia coli bl21, 20 min; in the assay text read “30 uM” for “30 ug/ml”
Outline: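 E. coli BL21 AI overnight culture diluted to 1.5 × 10^7 cells/mL in 1% TSB. 5(6)-Carboxyfluorescein N-terminally labelled peptide added at 30 μmol/L final, with 60-fold molar excess of TAMRA to quench extracellular fluorescence. Imaged at room temperature at 20 and 50 min by confocal laser scanning microscopy (488 nm excitation), with phase contrast.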

Work on H-VDKPPYLPRPRPPRRIYNR-NH2 [ONCOCIN] yielded an MIC [1] of 2 µg/mL, an MIC [2] of 4 µg/mL and an MIC [3] of 0.5 µg/mL. It also gave an MIC [4] of 0.25 µg/mL, an MIC [5] of 4 µg/mL and an MIC [6] of 8 µg/mL. The MIC [7] was 0.5 µg/mL, the MIC [8] was 1 µg/mL and the MIC [9] was 1 µg/mL. It also gave an MIC [10] of 2 µg/mL, an MIC [11] of 0.25 µg/mL and an Activity [12] of 20%. The MIC [13] was 0.25 µg/mL, the MIC [14] was 1 µg/mL and the MIC [15] was 4 µg/mL. For the same substance, the Activity [16] was “Active”.
